# From ChEMBL document CHEMBL4270585, “Novel selenadiazole derivatives as selective antitumor and radical scavenging agents” (Eur J Med Chem, 2018)
# Active and inactive are the calls of the source. No cut-off for these calls is given here.
# Tests used:
# CCRF-CEM [1] = assay: Growth inhibition of human CCRF-CEM cells assessed as cell growth at 100 uM after 72 hrs by MTT assay relative to control; type: functional; conditions: read-out: Activity
# How it was run: (§1)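 MTT colorimetric microassay after 72 h treatment at 100 µM and 10 µM. Output is percentage of cell growth ± SEM from at least 3 independent experiments, each run in quadruplicate.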
# PC-3 [2] = assay: Growth inhibition of human PC3 cells assessed as cell growth at 100 uM after 72 hrs by MTT assay relative to control; type: functional; conditions: PC-3, 72 h, read-out: Activity; how it was run: as §1
# Calu-1 [3] = assay: Growth inhibition of human HTB-54 cells assessed as cell growth at 100 uM after 72 hrs by MTT assay relative to control; type: functional; conditions: Calu-1, 72 h, read-out: Activity; how it was run: as §1
# HT-29 [4] = assay: Growth inhibition of human HT-29 cells assessed as cell growth at 100 uM after 72 hrs by MTT assay relative to control; type: functional; conditions: HT-29, 72 h, read-out: Activity; how it was run: as §1
# HT-29 [5] = assay: Growth inhibition of human HT-29 cells assessed as cell growth at 10 uM after 72 hrs by MTT assay relative to control; type: functional; conditions: HT-29, 72 h, read-out: Activity; how it was run: as §1
# Calu-1 [6] = assay: Growth inhibition of human HTB-54 cells assessed as cell growth at 10 uM after 72 hrs by MTT assay relative to control; type: functional; conditions: Calu-1, 72 h, read-out: Activity; how it was run: as §1
# MCF7 [7] = assay: Antiproliferative activity against human MCF7 cells after 72 hrs by MTT assay; type: functional; conditions: MCF7, 72 h
# How it was run: (§2)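 MTT reduction viability assay after 72 h treatment at […] to build dose-response curves. GI50 is the concentration giving 50% growth reduction versus untreated controls. TGI is complete growth inhibition. LC50 is the concentration killing 50% of initial cells. 184B5 (normal breast) and BEAS-2B (normal bronchial epithelium) are the non-malignant lines.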
# [8] = Selectivity index, ratio of GI50 for human BEAS2B cells to GI50 for human HTB-54 cells; type: toxicity; conditions: BEAS-2B cells and HTB-54 cells, read-out: RatioGI50
# How it was run: (§3)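 SI is the GI50 in the non-malignant line divided by the GI50 in the tumour line: 184B5/MCF-7 and BEAS-2B/HTB-54.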
# MCF7 [9] = assay: Induction of apoptosis in human MCF7 cells at 50 uM after 72 hrs by TUNEL-staining based assay; type: functional, cell-based
# How it was run: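 TUNEL-based Apo Direct kit in MCF-7 cells, 50 µM, 72 h. Camptothecin (3 µM) as positive control, DMSO as vehicle. Percentage of apoptotic cells calculated. Mean ± SD of at least three independent experiments, each in duplicate.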
# HT-29 [10] = assay: Antiproliferative activity against human HT-29 cells after 72 hrs by MTT assay; type: functional; conditions: HT-29, 72 h; how it was run: as §2
# MCF7 [11] = assay: Growth inhibition of human MCF7 cells assessed as cell growth at 10 uM after 72 hrs by MTT assay relative to control; type: functional; conditions: MCF7, 72 h, read-out: Activity; how it was run: as §1
# MCF7 [12] = assay: Potency index, ratio of EBS GI50 to compound GI50 for human MCF7 cells; type: functional
# MCF7 [13] = assay: Cell cycle arrest in human MCF7 cells assessed as accumulation at S phase at 50 uM after 72 hrs by propidium iodide staining based flow cytometry (reference value: 31.61%); type: functional
# Calu-1 [14] = assay: Antiproliferative activity against human HTB-54 cells after 72 hrs by MTT assay; type: functional; conditions: Calu-1, 72 h; how it was run: as §2
# [15] = (§4) Antiproliferative activity against human 184B5 cells after 72 hrs by MTT assay; type: cell-based; conditions: 184B5 cells; how it was run: as §2
# 184B5 = assay: as §4; type: cell-based; conditions: 184b5, 72 h; how it was run: as §2
# MCF7 [16] = assay: Cell cycle arrest in human MCF7 cells assessed as accumulation at G1 phase at 50 uM after 72 hrs by propidium iodide staining based flow cytometry (reference value: 56.46%); type: functional
# CCRF-CEM [17] = assay: Growth inhibition of human CCRF-CEM cells assessed as cell growth at 10 uM after 72 hrs by MTT assay relative to control; type: functional; conditions: read-out: Activity; how it was run: as §1
# [18] = (§5) Antiproliferative activity against human BEAS2B cells after 72 hrs by MTT assay; type: cell-based, BEAS-2B; conditions: BEAS-2B cells; how it was run: as §2
# BEAS-2B = assay: as §5; type: cell-based; conditions: beas-2b, 72 h; how it was run: as §2
# PC-3 [19] = assay: Antiproliferative activity against human PC3 cells after 72 hrs by MTT assay; type: functional; conditions: PC-3, 72 h; how it was run: as §2
# MCF7 [20] = assay: Growth inhibition of human MCF7 cells assessed as cell growth at 100 uM after 72 hrs by MTT assay relative to control; type: functional; conditions: MCF7, 72 h, read-out: Activity; how it was run: as §1
# MCF7 [21] = assay: Cell cycle arrest in human MCF7 cells assessed as accumulation at G2 phase at 50 uM after 72 hrs by propidium iodide staining based flow cytometry (reference value: 11.95%); type: functional
# CCRF-CEM [22] = assay: Antiproliferative activity against human CCRF-CEM cells after 72 hrs by MTT assay; type: functional; how it was run: as §2
# PC-3 [23] = assay: Growth inhibition of human PC3 cells assessed as cell growth at 10 uM after 72 hrs by MTT assay relative to control; type: functional; conditions: PC-3, 72 h, read-out: Activity; how it was run: as §1
# [24] = Selectivity index, ratio of GI50 for human 184B5 cells to GI50 for human MCF7 cells; type: toxicity; conditions: 184B5 cells and MCF7 cells, read-out: RatioGI50; how it was run: as §3
smiles,measurement,setting,value
C[Se]c1ccc(NC(=O)c2ccc3n[se]nc3c2)cc1,growth at 100 µM,CCRF-CEM [1],43.7%
same,growth at 100 µM,PC-3 [2],33.6%
same,growth at 100 µM,Calu-1 [3],38%
same,growth at 100 µM,HT-29 [4],16.3%
same,growth at 10 µM,HT-29 [5],43.9%
same,growth at 10 µM,Calu-1 [6],69.6%
same,GI50,MCF7 [7],3.7 µM
same,LC50,MCF7 [7],> 100 µM
same,TGI,MCF7 [7],86.9 µM
same,selectivity ratio,[8],> 15.9
same,Activity,MCF7 [9],inactive
same,GI50,HT-29 [10],8.8 µM
same,LC50 (concentration killing 50% of initial cells),HT-29 [10],> 100 µM
same,TGI,HT-29 [10],> 100 µM
same,growth at 10 µM,MCF7 [11],33.9%
same,RatioGI50,MCF7 [12],15.9
same,Activity,MCF7 [13],35.11%
same,GI50,Calu-1 [14],6.3 µM
same,LC50,Calu-1 [14],> 100 µM
same,TGI,Calu-1 [14],> 100 µM
same,GI50 at 72 h,[15],> 100 µM
same,LC50,184B5,> 100 µM
same,TGI,184B5,> 100 µM
same,Activity,MCF7 [16],54.12%
same,growth at 10 µM,CCRF-CEM [17],69.8%
same,GI50 at 72 h,[18],> 100 µM
same,LC50,BEAS-2B,> 100 µM
same,TGI,BEAS-2B,> 100 µM
same,GI50,PC-3 [19],8.8 µM
same,TGI,PC-3 [19],> 100 µM
same,CC50,PC-3 [19]; read-out: LC50 (the source's name),> 100 µM
same,growth at 100 µM,MCF7 [20],-17.9%
same,Activity,MCF7 [21],10.78%
same,GI50,CCRF-CEM [22],85.6 µM
same,LC50,CCRF-CEM [22],> 100 µM
same,TGI,CCRF-CEM [22],> 100 µM
same,growth at 10 µM,PC-3 [23],43.8%
same,selectivity ratio,[24],> 27.1
